In brackets after ≈: the same amount, converted by molar mass.
What was measured:
Liver = test: Antioxidant activity in rat liver cells assessed as inhibition of Fe(2+)-asocrbate complex system-induced lipid peroxidation by TBARS assay; format: functional, cell-based
Outline: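 Lipid peroxidation in rat liver cells induced by Fe2+–ascorbate complex; measured as thiobarbituric acid reacting substances (TBARS). Vitamin C standard; IC50 derived.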

Osteoclast [1] = test: In-vitro antibone resorptive activity Sprague-Dawley rat pup long bone osteoclasts assessed as compound concentration causing inhibition of bone resorption after 24 hrs by MTT assay; format: functional
Outline: (§1)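 Osteoclasts scraped from long bones of 1–2-day-old Sprague–Dawley rat pups into Hepes-buffered DMEM with 7–10% heat-inactivated FCS; attached 30 min to bovine cortical bone slices, unattached cells rinsed off. Treated at 10, 50, 100 and 250 μM, 37 °C, 5% CO2; harvested at 24, 48, 72 h; MTT viability read at 492 nm, triplicates; inhibitory ratio reported. Alendronate reference.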

Osteoclast [2] = test: In-vitro antibone resorptive activity Sprague-Dawley rat pup long bone osteoclasts assessed as compound concentration causing inhibition of bone resorption after 48 hrs by MTT assay; format: functional; outline: as §1
Osteoclast [3] = test: In-vitro antibone resorptive activity Sprague-Dawley rat pup long bone osteoclasts assessed as compound concentration causing inhibition of bone resorption after 72 hrs by MTT assay; format: functional; outline: as §1
[4] = system: Radical scavenging activity; test: Antioxidant activity assessed as DPPH free radical scavenging activity after 30 mins; format: functional
Outline: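 DPPH (85 μM) added to medium containing a range of test concentrations; incubated 30 min at room temperature; decrease in absorbance read at 518 nm. Ascorbic acid served as reference for maximal decrease. Activity expressed as % inhibition of DPPH absorbance relative to standard; IC50 derived.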

[5] = Antioxidant activity assessed as potassium ferricyanide ion reducing power after 20 mins by spectrophotometry; format: functional
Outline: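 Compounds (50–100 μM) mixed with phosphate buffer (0.2 M, pH 6.6) and 1% potassium ferricyanide, 50 °C for 20 min; 10% TCA added, centrifuged; upper layer diluted with water plus 0.1% ferric chloride; absorbance at 700 nm, higher absorbance = greater reducing power. Vitamin C standard.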

SMILES | IC50 (Liver) [mg/L] | Concentration causing inhibition of bone resorption (Osteoclast [1]) [µM] | Concentration causing inhibition of bone resorption (Osteoclast [2]) [µM] | inhibitory concentration (Osteoclast [3]) [µM] | IC50 [4] [mg/L] | IC50 [5] [mg/L] | INH (Osteoclast [1]) [µM] | INH (Osteoclast [2]) [µM]
O=[N+]([O-])c1ncc(NC(P(=O)(Oc2ccccc2)Oc2ccccc2)P(=O)(Oc2ccccc2)Oc2ccccc2)s1 | 97.9 (≈ 157 µM) | 106.6 | 87.7 | 51.6 | 48.6 (≈ 77.9 µM) | 3.54 (≈ 5.68 µM) |  | 
COc1ccc(NC(P(=O)(Oc2ccccc2)Oc2ccccc2)P(=O)(Oc2ccccc2)Oc2ccccc2)cc1 | 89.8 (≈ 149 µM) | 138.7 | 102.6 | 67.7 | 40.7 (≈ 67.7 µM) | 2.73 (≈ 4.54 µM) |  | 
O=P(Oc1ccccc1)(Oc1ccccc1)C(Nc1cccc2ncsc12)P(=O)(Oc1ccccc1)Oc1ccccc1 | 84.9 (≈ 135 µM) | 125.9 | 95.9 | 54.5 | 47.9 (≈ 76.2 µM) | 2.44 (≈ 3.88 µM) |  | 
O=P(Oc1ccccc1)(Oc1ccccc1)C(Nc1ccc(Cl)cc1)P(=O)(Oc1ccccc1)Oc1ccccc1 | 87.5 (≈ 144 µM) | 191.4 | 140.3 | 71.8 | 41.5 (≈ 68.5 µM) | 2.71 (≈ 4.47 µM) |  | 
O=[N+]([O-])c1cccc(NC(P(=O)(Oc2ccccc2)Oc2ccccc2)P(=O)(Oc2ccccc2)Oc2ccccc2)c1 | 85.7 (≈ 139 µM) | 49.6 | 28.8 | 14.6 | 39.6 (≈ 64.2 µM) | 2.09 (≈ 3.39 µM) |  | 
O=C1O[C@H]([C@@H](O)CO)C(O)=C1O [ASCORBIC ACID] | 75.2 (≈ 427 µM) |  |  |  | 32.2 (≈ 183 µM) | 2.51 (≈ 14.3 µM) |  | 
NCCCC(O)(P(=O)(O)O)P(=O)(O)O [ALENDRONIC ACID] |  |  |  | 20.4 |  |  | 52.7 | 29.6
O=P(Oc1ccccc1)(Oc1ccccc1)C(Nc1ccccc1)P(=O)(Oc1ccccc1)Oc1ccccc1 [TETRAPHENYL(PHENYLAMINO)METHYLENE DIPHOSPHONATE] | 96 (≈ 168 µM) | 201.6 | 168.2 | 104.4 | 80.6 (≈ 141 µM) | 3.12 (≈ 5.46 µM) |  | 
O=[N+]([O-])c1cc(NC(P(=O)(Oc2ccccc2)Oc2ccccc2)P(=O)(Oc2ccccc2)Oc2ccccc2)ccc1F | 78.5 (≈ 124 µM) | 31.2 | 19.1 | 8.1 | 30.1 (≈ 47.4 µM) | 2.27 (≈ 3.58 µM) |  | 
Cc1ncc(NC(P(=O)(Oc2ccccc2)Oc2ccccc2)P(=O)(Oc2ccccc2)Oc2ccccc2)s1 | 75.2 (≈ 127 µM) | 88.4 | 64.2 | 48.8 | 58.4 (≈ 98.6 µM) | 3.01 (≈ 5.08 µM) |  | 
O=P(Oc1ccccc1)(Oc1ccccc1)C(Nc1ccc(F)c(Cl)c1)P(=O)(Oc1ccccc1)Oc1ccccc1 | 80.6 (≈ 129 µM) | 32.7 | 21.6 | 10.4 | 32.9 (≈ 52.7 µM) | 2.14 (≈ 3.43 µM) |  | 
O=P(Oc1ccccc1)(Oc1ccccc1)C(Nc1ccc(F)cc1)P(=O)(Oc1ccccc1)Oc1ccccc1 | 86.2 (≈ 146 µM) | 126.1 | 89.1 | 56.4 | 48.2 (≈ 81.8 µM) | 2.86 (≈ 4.85 µM) |  | 

Reference: ChEMBL document CHEMBL1821678, “Synthesis and bio-activity evaluation of tetraphenyl(phenylamino) methylene bisphosphonates as antioxidant agents and as potent inhibitors of osteoclasts in vitro” (Eur J Med Chem, 2011)
